Results collected from several papers.
Compare with care: the assays were run in different laboratories.
CDK2: Cyclin-dependent kinase 2 (CDK2, Homo sapiens, UniProt P24941)

| Compound | target | test | test system | setting | measurement | value |
| --- | --- | --- | --- | --- | --- | --- |
| COc1cc(Br)cc(C2NC(=O)NC(C)=C2C(=O)OCc2ccccc2)c1O (stereo not drawn) | Voltage-dependent L-type calcium channel subunit alpha-1C (Cacna1c, Rattus norvegicus, UniProt P22002) | ion current, inhibitor, patch clamp | HEK293 | 10 µM | inhibition | > 60% |
| CCCCC(=O)Nc1ccc(-c2ccc3ncn(CCC)c(=O)c3c2)cn1 | Serine/threonine-protein kinase D3 (PRKD3, Homo sapiens, UniProt O94806) | binding, competition with immobilised ligand |  | 0.5 µM | remaining binding | 92% |
| CCN1/C(=C/C(C)=O)Sc2ccc(F)cc21 | Alpha-1A adrenergic receptor (Adra1a, Rattus norvegicus, UniProt P43140) | ligand displacement, radioligand |  | 10 µM | inhibition | 1.54% |
| Cc1cc(S(=O)(=O)NCCO[C@H]2CC[C@H](CN3CCC(c4ccc5c(c4F)n(C)c(=O)n5C4CCC(=O)NC4=O)CC3)CC2)ccc1Nc1ncc(C(F)(F)F)c([C@H]2CC[C@@](C)(O)CC2)n1 (stereo partly drawn) | CDK2 | protein level, degrader, western blot | MKN-1 |  | Dmax | 86% |
| Cc1cc(O)c(-c2ccc([C@@H](C)CN(C)C)cc2)c2c1[nH]c(=O)c1sccc12 | MAP kinase-activated protein kinase 3 (MAPKAPK3, Homo sapiens, UniProt Q16644) | enzyme activity, inhibitor |  | 0.1 µM | inhibition | -21.1% |
| Cc1cc(=O)oc2cc(NC(=O)[C@H](CCCN=C(N)N)NC(=O)[C@H](CCCN=C(N)N)NC(=O)OCc3ccccc3)ccc12 | Cathepsin B (CTSB, Homo sapiens, UniProt P07858) | enzyme activity, substrate, fluorescence |  | pH 5 | Km | 858 µM |
| Cc1cc(S(=O)(=O)NC2CCC(CC3CCN(c4ccc(C5CCC(=O)NC5=O)cc4)CC3)CC2)ccc1Nc1ncc(C(F)(F)F)c(N2CCC[C@](C)(O)C2)n1 (stereo partly drawn) | CDK2 | protein level, degrader, western blot | MKN-1 |  | Dmax | 80% |
| C1=C/COCc2cc(ccc2OCCN2CCCC2)Nc2nccc(n2)-c2cccc(c2)COC/1 | Cyclin-dependent kinase 2 homolog (CRK2, Plasmodium falciparum, UniProt P61075) | cell-free assay |  | 0.1 µM | remaining signal | 85% |
| Cc1cc(S(=O)(=O)NCCO[C@H]2CC[C@H](CN3CCC(c4ccc5c(c4)n(C)c(=O)n5C4CCC(=O)NC4=O)CC3)CC2)ccc1Nc1ncc(C(F)(F)F)c([C@H]2CC[C@@](C)(O)CC2)n1 (stereo partly drawn) | CDK2 | protein level, degrader, western blot | MKN-1 |  | Dmax | 90% |
| NC/C(=C\F)COc1cccc(Cn2c(=S)[nH]c(=O)c3[nH]cnc32)c1 | Voltage-dependent N-type calcium channel subunit alpha-1B (Cacna1b, Rattus norvegicus, UniProt Q02294) | ligand displacement, radioligand |  | 10 µM | inhibition | < 50% |
| C#Cc1cc(-c2cc(Nc3nc(N[C@@H](C)c4ccc(F)cn4)ncc3Cl)n[nH]2)ccc1C=O | Tyrosine-protein kinase Fyn (FYN, Homo sapiens, UniProt P06241) | enzyme activity, inhibitor |  | 0.2 µM | inhibition | 66.5% |
| C[C@H]1CN(CC2CCN(c3ccc(C4CCC(=O)NC4=O)cc3F)CC2)CC[C@H]1NS(=O)(=O)c1ccc(Nc2ncc(C(F)(F)F)c(N3CCC[C@](C)(O)C3)n2)c(F)c1 (stereo partly drawn) | CDK2 | protein level, degrader, western blot | TOV21G |  | Dmax | 93% |
